High-throughput results deposited in PubChem BioAssay by several laboratories.
S1P4 ag: agonists of human S1P4 receptor. O95977. S1P4-expressing cell line, agonist reporter assay. activation, % at 4.98 µM. hit rate 0.35% among 220,000. AID 1509; in the data active = activation above about 11%
S1P3 antag: blocks the human S1P3 receptor. Q99500. CHO S1P3 NFAT-BLA reporter, FRET fluorescence, antagonist mode. AID 485. hit rate 0.27% among 170,000. inhibition, % at 4.98 µM;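 active = inhibition above the plate cutoff, the mean inhibition of test wells on that plate plus 3 SD, cut at about 28% in these data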;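 note: cells challenged with S1P at its EC80 of 0.8 µM; blue over green emission ratio from cleaved BLA substrate after 4 h stimulation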
S1P4 antagonist: blocks the human S1P4 receptor; S1P4-expressing cells, antagonist mode, reporter read-out; inhibition, % at 4.98 µM; hit rate 0.26% among 220,000; in the data active = inhibition above about 29%
Dynein cargo inh: dynein cargo transport inhibition; 3617.4 mouse cells, GR-EGFP nuclear translocation imaging; test concentration mostly 20 µM; stimulated with dexamethasone, 1 µM; stronger effect = lower value; z-score, hits read low; hit rate 0.47% among 220,000; AID 1381;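 active = plate z-score of nuclear minus cytoplasmic receptor signal below a set negative limit, without overly bright fluorescence or cell loss, cut at about -3.5 in these data, passing the limit was not always enough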;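 note: z-score of nuclear minus cytoplasmic ring GR-EGFP intensity difference per well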
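Buffer or medium – tet-free medium with charcoal-stripped serum · Signal – automated 10x imaging of fixed Hoechst-stained cells · Also added – dexamethasone agonist, 1.0 µM final, for 30 min · Incubation – induction 48 h, compound 1 h, agonist 30 min · Read-out – GR-EGFP nuclear translocation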
Calb biofilm kill: mixtures killing C. albicans biofilm; C. albicans biofilm persisters + clotrimazole, fluorescence viability; primary screen in compound mixtures of four per well; inhibition, % at 7.6 µM; AID 1242; hit rate 0.02% among 120,000;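 active = inhibition above 30.3% in the primary screen of four-compound pools, then above 30% when the compound was retested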;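 note: compounds exposed to preformed 24 h biofilms for 48 h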
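Incubation: 24 h biofilm formation, then 48 h compound exposure, 37 °C | Material: C. albicans biofilms | Buffer or medium: RPMI/MOPS medium, pH 7.0 | Measured by: 2-h Alamar Blue fluorescence, 535/590 nm excitation/emission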
TbHK1 inh: blocks Trypanosoma brucei hexokinase 1 activity; recombinant TbHK1, G6PDH-coupled NADH A340; inhibition, % at 10 µM; hit rate 0.11% among 220,000; AID 1430;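 active = inhibition of 50% or more in the single-dose primary screen; inactive = inhibition below 50%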
S1P4 agonist cf: confirmation of human S1P4 receptor agonists; AID 1523; hit rate 7% among 740; shares compounds with S1P4 ag; activation, % at 4.98 µM; S1P4 agonist cell-based reporter assay; in the data active = activation above about 12%
S1P1 ag: human S1P1 agonism as S1P4 agonist counter-screen; shares compounds with S1P4 ag; S1P1 agonist cell-based assay, activation; activation, % at 4.98 µM; hit rate 4% among 740; AID 1563; in the data active = activation above about 21%
Target sequence (P21453 whole entry, looked up): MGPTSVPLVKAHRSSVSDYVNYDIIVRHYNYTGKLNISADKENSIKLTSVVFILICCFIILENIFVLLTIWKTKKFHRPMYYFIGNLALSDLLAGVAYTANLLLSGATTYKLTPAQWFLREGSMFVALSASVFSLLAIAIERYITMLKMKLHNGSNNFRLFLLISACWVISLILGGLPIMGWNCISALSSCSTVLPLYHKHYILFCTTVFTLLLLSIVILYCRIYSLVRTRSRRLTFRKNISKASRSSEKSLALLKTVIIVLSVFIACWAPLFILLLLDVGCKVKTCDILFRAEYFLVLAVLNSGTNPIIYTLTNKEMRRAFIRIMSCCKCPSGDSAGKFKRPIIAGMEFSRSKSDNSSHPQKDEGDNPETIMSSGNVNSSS
Hits are given with their value; . = inactive; / = not tested or not shown. Most compounds without a hit are left out; they make up all but 1.3% or so of the library.

SMILES	S1P4 ag	S1P3 antag	S1P4 antagonist	Dynein cargo inh	Calb biofilm kill	TbHK1 inh	S1P4 agonist cf	S1P1 ag
C=CCSc1nc(-c2ccc(OC)cc2)c(C#N)c(=O)n1CC=C	.	.	.	.	.	.	/	/
Cc1cc2c(NS(=O)(=O)c3ccc(F)cc3)cccc2nn1	116	.	.	.	.	.	.	.
CCNS(=O)(=O)c1cc(OC)ccc1OC	16	/	.	.	/	.	.	.
CCOC(=O)C1CCN(c2ncnc3c2oc2ccc(Cl)cc23)CC1	187	.	.	.	/	.	.	.
O=[N+]([O-])c1ccccc1N/N=C/c1cccc(O)c1O	13	.	.	.	.	.	.	.
COc1ccc(-c2nnn(CC(=O)N(CCCN3CCOCC3)C(C(=O)NC3CCCC3)c3ccc(C)o3)n2)cc1 (stereo not given)	.	.	.	.	.	.	/	/
COc1cccc(C2CN(c3ccc(F)cc3F)N=C2c2cccs2)c1OC (stereo not given)	25	/	.	.	.	.	15	43
CCOc1ccc(-c2nnn(CC(=O)NCc3ccccc3)n2)cc1	19	.	.	.	.	.	.	.
COc1ccnc(-n2cccc2/C=N/O)c1C#N	.	.	.	.	.	.	/	/
O=c1c2ccccc2nc(SCc2nc3ccccc3s2)n1CCCO	21	.	.	.	.	.	.	.
O=C(Nc1nc(-c2ccccn2)cs1)C1COc2ccccc2O1 (stereo not given)	38	.	.	.	/	.	.	.
Cc1cc(C(=O)OCC(=O)Nc2cccc(S(N)(=O)=O)c2)c2ccccc2n1	.	.	.	.	.	.	/	/
Cc1ccc(S(=O)(=O)CNC(=O)c2ccccc2)cc1	24	.	.	.	/	.	.	.
O=C(CN1CCC(Cc2ccccc2)CC1)Nc1ccc2c(c1)OCCO2	413	/	.	.	/	.	.	.
S=C(c1cn(CCOc2cccc3ccccc23)c2ccccc12)N1CCCC1	29	.	.	.	.	.	.	.
O=C(NCCSCc1ccc(Cl)cc1)c1cccs1	.	.	.	.	.	.	/	/
Cc1cccc(-n2c(=O)c(C#N)cc3c(=O)n4ccccc4nc32)c1	14	/	.	.	/	.	17	22
OC1CCCN(Cc2cccc3ccccc23)C1 (stereo not given)	.	.	.	.	/	.	/	/
C[N+]1([O-])[C@@H]2Cc3cc4c(cc3[C@@H]1Cc1cc3c(cc12)OCO3)OCO4 (stereo not given in full)	/	/	/	.	.	.	/	/
Nn1cc(-c2ccccc2)nc1SCC(=O)NCC(F)(F)F	14	.	.	.	.	.	.	.
O=C(c1cccc(C(=O)N(c2ccccn2)C2CCCCC2)c1)N(c1ccccn1)C1CCCCC1	.	.	.	.	.	.	/	/
O=C(NCc1ccccn1)C12CC3CC(CC(C3)C1)C2	.	.	.	.	.	.	/	/
CCN1CCN(c2cc(C)c3cc(NC(=O)c4cccc(OC)c4)ccc3n2)CC1	.	.	.	.	.	.	/	/
CCC(C)NCCCOc1ccc([N+](=O)[O-])cc1 (stereo not given)	58	.	.	.	.	.	.	.
O=C(Nc1ccc2c(c1)OCO2)N1CCCC1	46	.	.	.	.	.	.	.
SMILES	S1P4 ag	S1P3 antag	S1P4 antagonist	Dynein cargo inh	Calb biofilm kill	TbHK1 inh	S1P4 agonist cf	S1P1 ag
Cn1c(-c2cc3ccc(OC(=O)C(C)(C)C)cc3oc2=O)nc2ccccc21	24	/	.	.	/	.	18	.
C/C(=N\NC(=O)Cn1cc([N+](=O)[O-])cn1)c1ccc(O)cc1	.	.	.	.	.	.	/	/
C(=N\n1cnnc1)/c1ccc2c(c1)OCCO2	.	/	.	.	/	.	/	/
CCN1CCOC(CC(=O)Nc2ccc([N+](=O)[O-])cc2)C1=O (stereo not given)	.	.	.	.	.	.	/	/
COc1ccc(NC(=S)c2ccncc2)cc1	19	.	.	.	.	.	.	.
N#C/C(=C/c1ccc(Br)o1)C(N)=O	.	/	.	.	.	.	/	/
CC/C(=N\O)c1c(O)c2c(n(-c3ccccc3)c1=O)CCCC2	22	.	.	.	.	.	.	.
Cc1ccc(S(=O)(=O)NC(=O)NCCc2ccccc2)cc1	.	.	.	.	.	.	/	/
COCCCN1C(=O)c2ccc(C(=O)OCC(=O)NCCc3ccccc3)cc2C1=O	16	.	.	.	.	.	.	.
COCCNC(=S)Nc1ccc2[nH]c(=O)[nH]c2c1	.	.	.	.	.	.	/	/
Cc1nnc(SCCn2c(N3CCN(C)CC3)nc3c2c(=O)n(C)c(=O)n3C)s1	45	.	.	.	/	.	.	.
Cc1ccc(NC(=O)CS(=O)CC(=O)NCCCN(C)c2ccccc2)cc1 (stereo not given)	25	.	.	.	/	.	.	.
Cc1ccc(CN(c2ccc(C(=O)NCC3CCCO3)cc2)S(C)(=O)=O)cc1 (stereo not given)	30	.	.	.	.	.	.	.
COCCCNC(=O)CN(CCc1ccccc1)S(=O)(=O)c1ccc(C)cc1	.	.	.	.	.	.	/	/
CC(=O)c1ccc(NC(=O)CSc2nc(N)c3cc4c(nc3n2)CCCC4)cc1	.	.	.	.	.	.	/	/
COC(=O)c1c(-n2c(C)cc(C=O)c2C)sc2c1CCCC2	12	/	.	.	/	.	15	.
Cc1cc(=O)c2ccccc2n1CC(=O)NCc1ccccc1	19	.	.	.	.	.	.	.
CCOC(=O)C1C(=O)N(C(=O)c2cncc(Br)c2)CC1c1ccccc1 (stereo not given)	20	.	.	.	/	.	.	.
Cc1c(Nc2c3ccccc3nc3ccccc23)c(=O)n(-c2ccccc2)n1C	11	.	.	.	.	.	.	.
Cc1cccc(N2C(=O)CC(c3ccc(F)cc3)C3=C2COC3=O)c1 (stereo not given)	.	.	.	.	.	.	/	/
Cc1cccc[n+]1CC(=O)/C=C1\N(C)c2ccccc2C1(C)C	21	.	.	.	.	.	.	.
CCOC(=O)c1ccc(NC(=O)N2CCN(Cc3cccc(F)c3)CC2)cc1	17	.	.	.	/	.	.	.
Cc1ccc(NC2=C(Cl)C(=O)c3ccccc3C2=O)cc1	.	.	.	.	.	.	/	/
COc1ccc(OCCSc2nc(-c3ccccc3)cc(=O)[nH]2)cc1	31	.	.	.	.	.	.	.
CCCOC(=O)c1ccc(NC(=O)CSC2=Nc3ccccc3C3CC=NN23)cc1 (stereo not given)	.	/	.	.	/	.	/	/
Cc1cc(Nc2cc(F)ccc2C)n2nc(C)nc2n1	14	.	.	.	.	.	.	.
COc1cc(C(C)=O)ccc1OC(=O)c1cc2cccc(OC)c2oc1=O	14	.	.	.	.	.	.	.
Cc1cc(NC(=O)C2C3C(=O)N(Cc4ccc(Cl)cc4)C(C(=O)NCc4ccccc4)C34C=CC2(C)O4)no1 (stereo not given)	18	/	.	.	/	.	.	.
